Data published in ChEMBL document CHEMBL1157475, “Selective influence on contextual memory: physiochemical properties associated with selectivity of benzodiazepine ligands at GABAA receptors containing the alpha5 subunit” (J Med Chem, 2008).
Calls of active or inactive are those of the source. No cut-off for these calls is given here.

Legend:
[1] = molecular target: T1, Gamma-aminobutyric acid receptor subunit alpha-1 (Homo sapiens, UniProt P14867+P18507+P47870); assay: Displacement of [3H]Ro15-4513 from GABAA alpha-1-beta-2-gamma-2 receptor expressed in Sf9 baculovirus system
T1 sequence (P14867 whole entry): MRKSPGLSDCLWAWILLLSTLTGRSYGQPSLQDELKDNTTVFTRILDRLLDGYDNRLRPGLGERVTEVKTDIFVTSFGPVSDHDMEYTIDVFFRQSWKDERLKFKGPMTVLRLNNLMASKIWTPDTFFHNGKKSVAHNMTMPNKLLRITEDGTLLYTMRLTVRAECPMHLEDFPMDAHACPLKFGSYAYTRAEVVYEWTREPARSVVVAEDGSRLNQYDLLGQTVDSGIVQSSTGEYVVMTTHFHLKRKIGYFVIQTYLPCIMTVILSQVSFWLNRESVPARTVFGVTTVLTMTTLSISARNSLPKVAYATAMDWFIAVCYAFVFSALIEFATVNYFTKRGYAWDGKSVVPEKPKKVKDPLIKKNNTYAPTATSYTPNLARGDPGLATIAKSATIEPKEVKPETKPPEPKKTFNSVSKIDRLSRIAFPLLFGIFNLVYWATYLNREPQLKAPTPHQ
How it was run: (§1)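 Homogenates of Sf-9 cells infected 60 h earlier with baculoviruses for each of the three subunits (2 MOI, equimolar), in 50 mM Tris-HCl pH 7.7. Competition against 0.5–1.0 nM [3H]-Ro15-4513, with unlabeled ligand from 40 pM to 10 µM (ethanol below 0.1%). Incubated 90 min at 0 °C, in triplicate. Separated by rapid filtration and read by scintillation counting.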

[2] = molecular target: T2, Gamma-aminobutyric acid receptor subunit alpha-5 (Homo sapiens, UniProt P18507+P31644+P47870); assay: Displacement of [3H]Ro15-4513 from GABAA alpha-5-beta-2-gamma-2 receptor expressed in Sf9 baculovirus system; how it was run: as §1
T2 sequence (P31644 whole entry): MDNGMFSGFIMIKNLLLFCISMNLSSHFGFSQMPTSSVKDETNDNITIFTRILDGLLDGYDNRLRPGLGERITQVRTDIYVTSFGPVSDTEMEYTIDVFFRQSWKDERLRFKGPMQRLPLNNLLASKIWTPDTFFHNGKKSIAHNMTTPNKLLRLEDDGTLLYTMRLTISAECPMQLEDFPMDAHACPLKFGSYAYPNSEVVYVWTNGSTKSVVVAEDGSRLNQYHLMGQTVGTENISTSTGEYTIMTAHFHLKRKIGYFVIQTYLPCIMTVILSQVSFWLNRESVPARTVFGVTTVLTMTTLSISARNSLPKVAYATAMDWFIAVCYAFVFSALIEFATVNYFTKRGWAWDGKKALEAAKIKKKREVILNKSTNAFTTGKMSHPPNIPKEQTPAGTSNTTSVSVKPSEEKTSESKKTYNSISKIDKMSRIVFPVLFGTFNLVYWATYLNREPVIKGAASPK

[3] = molecular target: T1, Gamma-aminobutyric acid receptor subunit alpha-1; assay: Binding affinity to GABAA alpha-1-beta-2-gamma-2 receptor
[4] = molecular target: T2, Gamma-aminobutyric acid receptor subunit alpha-5; assay: Binding affinity to GABAA alpha-5-beta-2-gamma-2 receptor
How it was run: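 Sf-9 insect cells infected with baculovirus carrying α5, β2 and γ2 subunits in equimolar ratio (2 MOI), harvested 60 h post-infection, then homogenized in 50 mM Tris-HCl pH 7.7. Incubated 90 min at 0 °C in triplicate; filtration and scintillation counting.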

[5] = molecular target: T3, GABA-A receptor; alpha-1/beta-3/gamma-2 (Homo sapiens, UniProt P14867+P18507+P28472); assay: Binding affinity to GABAA alpha-1-beta-3-gamma-2 receptor; assay type: protein-complex assay
T3 sequence (P14867 whole entry): T1 sequence (P14867 whole entry)
T3 sequence (P18507 whole entry): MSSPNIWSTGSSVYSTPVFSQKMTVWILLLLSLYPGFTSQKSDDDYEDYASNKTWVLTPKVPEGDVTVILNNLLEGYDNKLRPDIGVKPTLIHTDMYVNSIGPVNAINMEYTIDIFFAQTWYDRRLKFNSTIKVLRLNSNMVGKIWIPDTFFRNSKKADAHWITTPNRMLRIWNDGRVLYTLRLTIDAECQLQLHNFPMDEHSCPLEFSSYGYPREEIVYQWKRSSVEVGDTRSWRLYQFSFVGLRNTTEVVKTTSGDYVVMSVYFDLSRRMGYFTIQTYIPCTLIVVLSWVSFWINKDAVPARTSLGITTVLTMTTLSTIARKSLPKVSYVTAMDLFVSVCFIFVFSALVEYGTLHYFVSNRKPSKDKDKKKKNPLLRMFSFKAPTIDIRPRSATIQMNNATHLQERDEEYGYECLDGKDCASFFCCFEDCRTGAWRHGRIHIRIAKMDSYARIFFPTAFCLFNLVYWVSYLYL
T3 sequence (P28472 whole entry): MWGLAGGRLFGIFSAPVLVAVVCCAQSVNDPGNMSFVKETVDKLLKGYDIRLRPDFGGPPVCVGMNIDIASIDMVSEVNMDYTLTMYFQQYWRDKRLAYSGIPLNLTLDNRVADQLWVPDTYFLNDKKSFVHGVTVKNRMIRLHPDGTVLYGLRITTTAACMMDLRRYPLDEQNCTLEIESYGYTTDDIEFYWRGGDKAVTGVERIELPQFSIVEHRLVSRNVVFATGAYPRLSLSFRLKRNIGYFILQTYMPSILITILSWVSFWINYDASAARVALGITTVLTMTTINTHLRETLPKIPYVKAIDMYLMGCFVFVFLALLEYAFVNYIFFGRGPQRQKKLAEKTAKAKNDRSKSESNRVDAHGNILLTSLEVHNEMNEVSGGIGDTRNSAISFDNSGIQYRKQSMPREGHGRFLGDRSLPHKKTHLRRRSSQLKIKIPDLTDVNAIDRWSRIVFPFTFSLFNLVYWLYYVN

[6] = test system: Mus musculus; assay: Anticonvulsant activity in C57BL/6J mouse assessed as inhibition of increase in excitatory tone in brain at 30 mg/kg, ip; assay type: functional, organism-based; set-up: dose 30 mg/kg
[7] = molecular target: T4, GABA A receptor alpha-4/beta-3/gamma-2 (Homo sapiens, UniProt P18507+P28472+P48169); assay: Binding affinity to GABAA alpha-4-beta-3-gamma-2 receptor; assay type: protein-complex assay
T4 sequence (P48169 whole entry, one chain of several): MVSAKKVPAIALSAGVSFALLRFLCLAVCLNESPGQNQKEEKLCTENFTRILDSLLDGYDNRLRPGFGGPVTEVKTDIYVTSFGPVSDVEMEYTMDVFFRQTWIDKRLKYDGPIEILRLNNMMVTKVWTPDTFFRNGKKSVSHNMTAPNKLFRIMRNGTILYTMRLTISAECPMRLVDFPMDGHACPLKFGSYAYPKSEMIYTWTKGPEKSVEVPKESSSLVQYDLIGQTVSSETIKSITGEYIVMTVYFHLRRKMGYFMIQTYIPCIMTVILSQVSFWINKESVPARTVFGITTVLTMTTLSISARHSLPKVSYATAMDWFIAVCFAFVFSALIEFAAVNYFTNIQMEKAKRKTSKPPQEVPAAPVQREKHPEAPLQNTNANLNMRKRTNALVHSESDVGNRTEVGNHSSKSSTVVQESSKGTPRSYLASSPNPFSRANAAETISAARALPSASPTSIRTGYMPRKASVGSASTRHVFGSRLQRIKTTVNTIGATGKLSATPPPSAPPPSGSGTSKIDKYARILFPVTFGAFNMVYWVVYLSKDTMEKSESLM

[8] = molecular target: T5, GABA-A receptor; alpha-6/beta-3/gamma-2 (Homo sapiens, UniProt P18507+P28472+Q16445); assay: Binding affinity to GABAA alpha-6-beta-3-gamma-2 receptor; assay type: protein-complex assay
T5 sequence (Q16445 whole entry, one chain of several): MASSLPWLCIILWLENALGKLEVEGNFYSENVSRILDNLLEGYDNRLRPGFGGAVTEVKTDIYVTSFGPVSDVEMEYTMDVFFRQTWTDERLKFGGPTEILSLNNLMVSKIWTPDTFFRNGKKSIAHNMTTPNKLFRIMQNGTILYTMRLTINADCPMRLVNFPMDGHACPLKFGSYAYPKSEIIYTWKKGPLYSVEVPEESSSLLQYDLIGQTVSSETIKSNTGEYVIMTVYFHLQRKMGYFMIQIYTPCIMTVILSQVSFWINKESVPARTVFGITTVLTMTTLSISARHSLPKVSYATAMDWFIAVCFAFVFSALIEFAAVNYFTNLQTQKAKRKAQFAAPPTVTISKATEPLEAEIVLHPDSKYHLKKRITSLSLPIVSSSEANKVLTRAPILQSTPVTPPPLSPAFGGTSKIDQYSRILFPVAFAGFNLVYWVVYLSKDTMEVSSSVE

[9] = Selectivity for GABAA alpha-5-beta-3-gamma-2 receptor over GABAA alpha-1-beta-3-gamma-2 receptor
[10] = Selectivity for GABAA alpha-5-beta-3-gamma-2 receptor over GABAA alpha-2-beta-3-gamma-2 receptor
[11] = Selectivity for GABAA alpha-5-beta-3-gamma-2 receptor over GABAA alpha-3-beta-3-gamma-2 receptor
[12] = Selectivity for GABAA alpha-5-beta-3-gamma-2 receptor over GABAA alpha-4-beta-3-gamma-2 receptor
[13] = Selectivity for GABAA alpha-5-beta-3-gamma-2 receptor over GABAA alpha-6-beta-3-gamma-2 receptor
[14] = molecular target: GABA-A receptor; alpha-2/beta-3/gamma-2 (Homo sapiens) (UniProt P18507+P28472+P47869); assay: Activity at GABAA alpha-2-beta-3-gamma-2 receptor expressed in Xenopus oocytes assessed as potentiation of GABA-induced chloride current at 1 uM; assay type: cell-based; settings: Oocyte
[15] = molecular target: T4, GABA A receptor alpha-4/beta-3/gamma-2; assay: Activity at GABAA alpha-4-beta-3-gamma-2 receptor expressed in Xenopus oocytes assessed as potentiation of GABA-induced chloride current at 1 uM; assay type: cell-based; settings: Oocyte
[16] = molecular target: T5, GABA-A receptor; alpha-6/beta-3/gamma-2; assay: Activity at GABAA alpha-6-beta-3-gamma-2 receptor expressed in Xenopus oocytes assessed as potentiation of GABA-induced chloride current at 1 uM; assay type: cell-based; settings: Oocyte
[17] = test system: Mus musculus; assay: Inhibition of scopolamine-induced impairment of contextual memory in C57BL/6J mouse at 10 mg/kg, ip after 24 hrs; assay type: functional, organism-based; set-up: dose 10 mg/kg
How it was run: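 Male C57Bl/6 mice, 7–12 weeks old, given ip vehicle (0.9% saline with 2.5% encapsin), scopolamine 1.5 mg/kg, or scopolamine plus ligand. After 20 min: context exposure, then three 33 s tones (85 dB, 2.9 kHz), each ending with a 0.75 mA footshock. Freezing scored over 4 min in the same context 24 h later.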

Question: What does the source list for `Cc1nn(Cc2nc(-c3cccc([N+](=O)[O-])c3)cs2)c(C)c1Br`?
Answer: IC50 [1]: > 10000 nM; IC50 [2]: > 10000 nM

Question: What does the source list for `CSC1SC(C(=O)c2cccc([N+](=O)[O-])c2)C2CC(C)(C)CC(=O)C12` (centres undefined)?
Answer: IC50 [1]: > 10000 nM; IC50 [2]: > 10000 nM

Question: Which Kd [3] does the source give for `CCOc1cc2c(cn1)[nH]c1ccccc12` here?
Answer: 1.2 nM

Question: And the Kd [4]?
Answer: 826 nM

Question: Which Ki [5] does the source give for `COCc1ncn2c1CN(C)C(=O)c1cc(Cl)ccc1-2` here?
Answer: 920 nM

Question: What about the Activity [6] of the same compound?
Answer: Active

Question: What about the Ki [7] of the same compound?
Answer: > 300 nM

Question: What about the Ki [8] of the same compound?
Answer: 9000 nM

Question: And the Selectivity ratio [9]?
Answer: 20

Question: And the Selectivity ratio [10]?
Answer: 20

Question: And the Selectivity Index [11]?
Answer: 20

Question: What about the Activity [12] of the same compound?
Answer: 20

Question: What about the Activity [13] of the same compound?
Answer: 20

Question: What about the Activity [14] of the same compound?
Answer: 4%

Question: What about the Activity [15] of the same compound?
Answer: 4%

Question: What about the Activity [16] of the same compound?
Answer: 4%

Question: And the Activity [17]?
Answer: Active

Question: With `CCCCCc1ncn2c3ccc(Cl)cc3c(=O)n(C)c12` as the compound, how does the Ki [5] read?
Answer: 2050 nM

Question: What about the Ki [4] of the same compound?
Answer: 369 nM

Question: For `CC(=O)NC1N=C(c2ccccc2)c2ccccc2NC1=O` (centres undefined), which IC50 [1] is on record?
Answer: > 10000 nM

Question: What about the IC50 [2] of the same compound?
Answer: > 10000 nM

Question: Which IC50 [1] does the source give for `CSC1SC(C(=O)c2ccc(Cl)cc2)C2CC(C)(C)CC(=O)C12` (centres undefined) here?
Answer: 580 nM

Question: What about the IC50 [2] of the same compound?
Answer: 210 nM

Question: With `CCCOc1cc2c(cn1)[nH]c1ccccc12` as the compound, how does the Kd [3] read?
Answer: 5 nM

Question: And the Kd [4]?
Answer: 591 nM

Question: Which Kd [3] does the source give for `CCOC(=O)c1[nH]cc2nc3cc(OC)c(OC)cc3c-2c1CC` here?
Answer: 8 nM

Question: What about the Kd [4] of the same compound?
Answer: 1 nM

Question: For `O=C1C2C=Nc3ccccc3C2=NN1c1ccc(Cl)cc1` (centres undefined) [CGS-9896], which Kd [3] is on record?
Answer: 0.3 nM

Question: And the Kd [4]?
Answer: 40 nM

Question: What does the source list for `CCOCc1ncn2c3ccc(Cl)cc3c(=O)n(C)c12`?
Answer: Ki [5]: 500 nM; Ki [4]: 83 nM

Question: For `CC(=O)c1ncn2c3ccc(Cl)cc3c(=O)n(C)c12`, which Ki [5] is on record?
Answer: 17500 nM

Question: And the Ki [4]?
Answer: 2610 nM

Question: For `COC(=O)c1cc2c(cn1)[nH]c1ccccc12` [BETA-CCM], which Kd [3] is on record?
Answer: 1 nM

Question: What about the Kd [4] of the same compound?
Answer: 58 nM

Question: For `C#Cc1ccc2c(c1)C(c1ccccc1)=NCC(=O)N2C`, which Kd [3] is on record?
Answer: 76 nM

Question: What about the Kd [4] of the same compound?
Answer: 7 nM

Question: What does the source list for `CCc1ncn2c3ccc(Cl)cc3c(=O)n(C)c12`?
Answer: Ki [5]: 408 nM; Ki [4]: 182 nM

Question: Which Kd [3] does the source give for `CCOC(=O)c1ncn2c1C1CCCN1C(=O)c1cc(C#C[Si](C)(C)C)ccc1-2` (centres undefined) here?
Answer: 200 nM

Question: And the Kd [4]?
Answer: 4 nM

Question: For `CCOC(=O)c1cc2c(cn1)[nH]c1ccccc12`, which Kd [3] is on record?
Answer: 1 nM
